The values below come from ChEMBL document CHEMBL1123848, “Role of the (acyloxy)methyl moiety in eliciting the adrenergic beta-blocking activity of 3-(acyloxy)propanolamines” (J Med Chem, 1987).

Assay [1] concerns the target Beta-2 adrenergic receptor (Cavia porcellus) (UniProt Q8K4Z4). Kind of assay: (§1) Antagonist activity against beta-2 adrenergic receptor in isolated guinea pig trachea. Format: functional, tissue-based.
Assay [2] concerns the target Beta-2 adrenergic receptor (Cavia porcellus, UniProt Q8K4Z4). The assay is described as §1. It counts as functional, tissue-based. The following applies: read-out: pA2 (converted).
Assay [3] has as its target Beta-1 adrenergic receptor (Cavia porcellus, UniProt B0FL73). The experiment in a line: (§2) Antagonist activity against beta-1 adrenergic receptor in isolated guinea pig atria. The following applies: read-out: pA2 (converted). It counts as functional. The method in brief:
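Atria from adult male guinea pigs (300–350 g), stabilized 45 min in Tyrode solution. Isoprenaline dose-effect curve by single doses, each run to maximal response. Antagonist added at increasing concentrations with 15 min contact per dose; solutions freshly prepared.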

Assay [4] has as its target Beta-1 adrenergic receptor (Cavia porcellus) (UniProt B0FL73). The description is as §2. It counts as functional. The essentials: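 Atria from adult male guinea pigs (300–350 g), stabilized 45 min in Tyrode solution. Isoprenaline dose-effect curve by single doses, each run to maximal response. Antagonist added at increasing concentrations with 15 min contact per dose; solutions freshly prepared. Percent inhibition of the maximal agonist response measured; pA2 (50% reduction) and pA10 (90%) calculated by the Arunlakshana–Schild method.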

Chain of Beta-1 adrenergic receptor (B0FL73 whole entry): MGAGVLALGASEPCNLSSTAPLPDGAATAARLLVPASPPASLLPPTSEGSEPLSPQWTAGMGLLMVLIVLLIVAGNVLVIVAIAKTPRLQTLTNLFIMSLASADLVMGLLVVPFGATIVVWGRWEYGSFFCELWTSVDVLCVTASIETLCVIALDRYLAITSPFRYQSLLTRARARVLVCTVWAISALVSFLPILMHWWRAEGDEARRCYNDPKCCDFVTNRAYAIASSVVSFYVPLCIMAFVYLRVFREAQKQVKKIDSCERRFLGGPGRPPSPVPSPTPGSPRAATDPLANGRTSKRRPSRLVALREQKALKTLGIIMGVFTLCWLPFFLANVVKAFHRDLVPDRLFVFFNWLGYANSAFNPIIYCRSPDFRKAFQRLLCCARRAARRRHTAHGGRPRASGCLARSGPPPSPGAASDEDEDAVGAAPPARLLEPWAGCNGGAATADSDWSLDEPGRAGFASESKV
Chain of Beta-1 adrenergic receptor (Cavia porcellus) (B0FL73 1-467): as the sequence (B0FL73 whole entry) above
Chain of Beta-2 adrenergic receptor (Q8K4Z4 whole entry): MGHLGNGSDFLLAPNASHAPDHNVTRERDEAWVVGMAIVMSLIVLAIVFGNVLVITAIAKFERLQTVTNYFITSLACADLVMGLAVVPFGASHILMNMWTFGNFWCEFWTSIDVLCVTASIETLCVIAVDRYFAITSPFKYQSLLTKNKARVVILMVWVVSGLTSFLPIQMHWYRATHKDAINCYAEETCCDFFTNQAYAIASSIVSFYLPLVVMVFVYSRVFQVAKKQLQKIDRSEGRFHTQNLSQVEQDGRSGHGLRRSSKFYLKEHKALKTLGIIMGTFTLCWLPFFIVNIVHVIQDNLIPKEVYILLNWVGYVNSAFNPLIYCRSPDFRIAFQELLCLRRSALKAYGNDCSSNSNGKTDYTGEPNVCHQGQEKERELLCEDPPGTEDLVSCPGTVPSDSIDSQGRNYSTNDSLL
Chain of Beta-2 adrenergic receptor (Cavia porcellus) (Q8K4Z4 whole entry, looked up): as the sequence (Q8K4Z4 whole entry) above

Turning to `CC(C)C(=O)OCC(O)CNC(C)(C)C` (stereo not given), the pA10 in assay [1] came out at 3.94; in assay [4] it was 4.1. Besides, the Kb was 28.8 µM in assay [2] and 11.5 µM in assay [3].
Regarding `CC(C)NCC(O)COC(=O)C(C)C` (stereo not given), the values for the pA10 in assay [1] and in assay [4] were 4.52 and 3.9, respectively. Further, the Kb in assay [2] is 4.27 µM; in assay [3], 26.9 µM.
The corresponding values for `CC(C)(C)NCC(O)COC(=O)c1cccs1` (stereo not given) are 6.82, 5.42, 0.0191 µM and 0.457 µM.
The corresponding values for `CC(C)NCC(O)COC(=O)c1cccs1` (stereo not given) are 5.54, 5.11, 0.468 µM and 1.58 µM.
As for `CC(C)NCC(O)COC(=O)C1CCCCC1` (stereo not given), the pA10 came out at 4.62 in assay [1] and 4.2 in assay [4]. Also, the results for the Kb in assay [2] and in assay [3] were 2.29 µM and 12.3 µM, respectively.
For `COc1ccc(OC)c(C(O)C(C)NC(C)(C)C)c1` (stereo not given), the pA10 stood at 5.96 in assay [1] and 3.98 in assay [4].
For the molecule `CCC(=O)OCC(O)CNC(C)(C)C` (stereo not given), the pA10 was 3.79 in assay [1] and 3.74 in assay [4]. Moreover, the Kb is 26.3 µM in assay [2] and 28.2 µM in assay [3].
For `CC(C)NCC(O)COC(=O)c1ccc2c(c1)OCO2` (stereo not given), in assay [3], the Kb is 0.126 µM.
Consider `CC(C)(C)NCC(O)COC(=O)C1CCCCC1` (stereo not given), for which the values for the pA10 in assay [1] and in assay [4] were 4.71 and 4.22, respectively. For the same molecule, the Kb in assay [2] was 2.51 µM; in assay [3] it was 7.94 µM.
Turning to `CC(C)NCC(O)COC(=O)Cc1cccs1` (stereo not given), the pA10 in assay [1] was 4.35; in assay [4] it was 4.28. The Kb in assay [2] was 10 µM; in assay [3] it was 11 µM.
